Experimental data: ChEMBL document CHEMBL3758101, “Synthesis and biological evaluation of fluorinated 1,5-diarylpyrrole-3-alkoxyethyl ether derivatives as selective COX-2 inhibitors endowed with anti-inflammatory activity” (Eur J Med Chem, 2016)
The source made the active and inactive calls.

Experiments:
Rattus norvegicus [1] = test: Antiinflammatory activity in Sprague-Dawley rat model of carrageenan-induced paw edema assessed as volume of paw edema at 20 mg/kg, po administered 2 hrs post carrageenan challenge measured after 60 mins by plethysmometry (reference value: 2.73 +/- 0.07 ml); assay type: functional
Mus musculus [2] = test: Antinociceptive activity in CD1 albino mouse model of acetic acid-induced visceral pain assessed as number of writhes at 10 mg/kg, po pretreated for 30 mins before acetic acid challenge measured after 5 mins (reference value: 30.5 +/- 1.7); assay type: functional
Mus musculus [3] = test: Antinociceptive activity in CD1 albino mouse model of acetic acid-induced visceral pain assessed as number of writhes at 20 mg/kg, po pretreated for 30 mins before acetic acid challenge measured after 5 mins (reference value: 30.5 +/- 1.7); assay type: functional
Mus musculus [4] = test: Antinociceptive activity in CD1 albino mouse model of acetic acid-induced visceral pain assessed as number of writhes at 3 mg/kg, po pretreated for 60 mins before acetic acid challenge measured after 5 mins (reference value: 32.5 +/- 2.4); assay type: functional
Rattus norvegicus [5] = test: Antihyperalgesic effect in Sprague-Dawley rat model of monosodium iodoacetate-induced osteoarthritis assessed as withdrawal threshold at 3 mg/kg, ip administered 14 days post MIA challenge measured after 60 mins by paw pressure test (reference value: 36.1 +/- 3.5 g); assay type: functional
Procedure, shortened: (§1)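 Male Sprague–Dawley rats (200–250 g). MIA (2 mg/25 µL) was injected into the left tibiotarsal joint on day 0 under 2% isoflurane; controls received 25 µL saline. On day 14 compound or vehicle was given at time 0. Paw pressure threshold (g) was read with an analgesimeter using a blunt conical probe on the dorsal paw at 30, 60, 90 and 120 min. Mean ± s.e.m., 6 rats.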

Rattus norvegicus [6] = test: Antihyperalgesic effect in Sprague-Dawley rat model of monosodium iodoacetate-induced osteoarthritis assessed as withdrawal threshold at 20 mg/kg, ip administered 14 days post MIA challenge measured after 90 mins by paw pressure test (reference value: 37.8 +/- 3.1 g); assay type: functional; procedure, shortened: as §1
Rattus norvegicus [7] = test: Antihyperalgesic effect in Sprague-Dawley rat model of monosodium iodoacetate-induced osteoarthritis assessed as withdrawal threshold at 10 mg/kg, ip administered 14 days post MIA challenge measured after 120 mins by paw pressure test (reference value: 39.2 +/- 4 g); assay type: functional; procedure, shortened: as §1
Rattus norvegicus [8] = test: Antihyperalgesic effect in Sprague-Dawley rat model of monosodium iodoacetate-induced osteoarthritis assessed as withdrawal threshold at 20 mg/kg, ip administered 14 days post MIA challenge measured after 120 mins by paw pressure test (reference value: 39.2 +/- 4 g); assay type: functional; procedure, shortened: as §1
HaCaT [9] = test: Antiproliferative activity against human HaCaT cells after 24 hrs by BrdU incorporation assay; assay type: functional, cell-based
Procedure, shortened: (§2)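 HaCaT human keratinocytes were grown in high-glucose DMEM with 10% FBS and 2 mM L-glutamine at 37 °C and 5% CO2 to 80% confluency. Cells were treated 24 h with compound at 1, 10 or 50 µM (final DMSO ≤0.1%). Proliferation was read by BrdU incorporation as % of DMSO control; three experiments.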

HaCaT [10] = test: Antiproliferative activity against human HaCaT cells at 10 uM after 24 hrs by BrdU incorporation assay; assay type: functional, cell-based; procedure, shortened: as §2
HaCaT [11] = test: Antiproliferative activity against human HaCaT cells at 50 uM after 24 hrs by BrdU incorporation assay; assay type: functional, cell-based; procedure, shortened: as §2
HaCaT [12] = test: Antiproliferative activity against human HaCaT cells at 1 uM after 24 hrs by BrdU incorporation assay; assay type: functional, cell-based; procedure, shortened: as §2
[13] = target: T1, Prostaglandin G/H synthase 1 (Mus musculus, UniProt P22437); test: Inhibition of COX-1 in mouse J774 cells assessed as reduction in PGE2 level using arachidonic acid as substrate preincubated for 15 mins followed by incubation with arachidonic acid for 30 mins by radio immunoassay; assay type: cell-based
T1 sequence (P22437 whole entry): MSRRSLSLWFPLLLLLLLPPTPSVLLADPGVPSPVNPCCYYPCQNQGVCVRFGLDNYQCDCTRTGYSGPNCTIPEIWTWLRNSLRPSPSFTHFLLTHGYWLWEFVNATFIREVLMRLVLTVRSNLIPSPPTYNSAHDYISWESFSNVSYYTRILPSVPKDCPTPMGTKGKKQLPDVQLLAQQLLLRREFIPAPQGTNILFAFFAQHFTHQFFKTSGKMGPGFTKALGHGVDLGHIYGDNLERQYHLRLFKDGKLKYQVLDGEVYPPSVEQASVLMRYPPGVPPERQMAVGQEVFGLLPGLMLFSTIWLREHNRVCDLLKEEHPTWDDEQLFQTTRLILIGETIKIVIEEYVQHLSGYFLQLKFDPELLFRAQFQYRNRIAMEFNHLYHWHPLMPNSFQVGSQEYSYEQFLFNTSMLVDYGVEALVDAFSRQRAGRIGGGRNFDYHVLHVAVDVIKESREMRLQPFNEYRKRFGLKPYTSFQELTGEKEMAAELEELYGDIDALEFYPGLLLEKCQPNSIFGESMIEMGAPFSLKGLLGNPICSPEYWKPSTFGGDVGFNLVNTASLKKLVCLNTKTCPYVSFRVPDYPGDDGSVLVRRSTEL
Procedure, shortened: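 Murine J774 macrophages (2.5 × 10^5 cells/mL) were adhered 2 h at 37 °C and given fresh medium. Cells were pretreated with compound at 100 µM for 15 min, then incubated 30 min at 37 °C with 15 µM arachidonic acid. Supernatant PGE2 was measured by RIA as % inhibition versus control; triplicate wells, three experiments, IC50 from a sigmoidal variable-slope fit.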

Rattus norvegicus [14] = test: Antiinflammatory activity in Sprague-Dawley rat model of carrageenan-induced paw edema assessed as paw volume at 3 mg/kg, po administered 2 hrs post carrageenan challenge measured after 90 mins by plethysmometry (reference value: 37.2 +/- 3.4 ml); assay type: functional
Rattus norvegicus [15] = test: Antiinflammatory activity in Sprague-Dawley rat model of carrageenan-induced paw edema assessed as volume of paw edema at 3 mg/kg, po administered 2 hrs post carrageenan challenge measured after 60 mins by plethysmometry (reference value: 2.73 +/- 0.07 ml); assay type: functional
Rattus norvegicus [16] = test: Antiinflammatory activity in Sprague-Dawley rat model of carrageenan-induced […] at 10 mg/kg, po administered 2 hrs post carrageenan challenge measured after 30 mins by […] (reference value: 34.1 +/- 2.3 ml); assay type: functional
Rattus norvegicus [17] = test: Antiinflammatory activity in Sprague-Dawley rat model of carrageenan-induced paw edema assessed as paw volume at 10 mg/kg, po administered 2 hrs post carrageenan challenge measured after 90 mins by plethysmometry (reference value: 37.2 +/- 3.4 ml); assay type: functional
Rattus norvegicus [18] = test: Antiinflammatory activity in Sprague-Dawley rat model of carrageenan-induced […] at 10 mg/kg, po administered 2 hrs post carrageenan challenge measured after 120 mins by […] (reference value: 34.5 +/- 4.4 ml); assay type: functional
Rattus norvegicus [19] = test: Antihyperalgesic activity in Sprague-Dawley rat model of carrageenan-induced inflammatory pain assessed as paw pressure threshold at 3 mg/kg, po administered 2 hrs post carrageenan challenge measured after 30 mins by paw pressure test (reference value: 34.1 +/- 2.3 g)
Rattus norvegicus [20] = test: Antihyperalgesic activity in Sprague-Dawley rat model of carrageenan-induced inflammatory pain assessed as paw pressure threshold at 20 mg/kg, po administered 2 hrs post carrageenan challenge measured after 90 mins by paw pressure test (reference value: 37.2 +/- 3.4 g)

Work on Cc1c(CCOCCCF)cc(-c2ccc(S(C)(=O)=O)cc2)n1-c1ccc(F)cc1 yielded an Activity (Rattus norvegicus [1]) of 2.06 mL, an Activity (Mus musculus [2]) of 11.4 and an Activity (Mus musculus [3]) of 10.7. It also gave an Activity (Mus musculus [4]) of 24.6, an Activity (Rattus norvegicus [5]) of 45.4 g and an Activity (Rattus norvegicus [6]) of 43.8 g. The Activity (Rattus norvegicus [7]) was 40.6 g, the Activity (Rattus norvegicus [8]) was 37.1 g and the Activity (HaCaT [9]) was “Dose-dependent effect”. The Activity (HaCaT [10]) was “Active”, the Activity (HaCaT [11]) was “Active” and the Activity (HaCaT [12]) was “inactive”. For the same compound, the IC50 [13] was > 100 µM, the Activity (Rattus norvegicus [14]) was 44.8 g and the Activity (Rattus norvegicus [15]) was 2.38 mL. For the same compound, the Activity (Rattus norvegicus [16]) was 51.7 g, the Activity (Rattus norvegicus [17]) was 47.2 g and the Activity (Rattus norvegicus [18]) was 38.1 g. For the same compound, the Activity (Rattus norvegicus [19]) was 45.2 g and the Activity (Rattus norvegicus [20]) was 44.9 g.
